The record followed here is ChEMBL document CHEMBL1133978, “Potent peptide alpha-ketohydroxamate inhibitors of recombinant human calpain I” (Bioorg Med Chem Lett, 2001).

The IC50 is the point on the concentration scale where inhibition reaches its midpoint. Usually inhibition stands for the percentage by which the read-out fell short of the control. Read a low inhibition as little suppression.

One assay relates to MOLT-4. As to the kind of experiment: Inhibition of cell permeability by measuring the spectrin breakdown product in intact MOLT-4 cells. The class given is functional, cell-based. The following applies: Homo sapiens. The gist of the method: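 Intact MOLT-4 cells (human leukemia T-cell line) had calpain activated with ionomycin. Cell permeability was read as inhibition of the spectrin breakdown product. Potency is reported as IC50.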
Turning to `CC(C)C[C@H](NC(=O)OCc1ccccc1)C(=O)N[C@@H](Cc1ccccc1)C(=O)C(=O)NOCc1c(F)c(F)c(F)c(F)c1F`, the midpoint of inhibition, the IC50, lay at 2900 nM. Same read-out and setting: to `CC(C)[C@@H](NC(=O)OCc1ccccc1)C(=O)N[C@@H](Cc1ccccc1)C(=O)C(=O)NOCc1ccccc1` belongs 600 nM; to `CC(C)C[C@H](NC(=O)OCc1ccccc1)C(=O)N[C@@H](Cc1ccccc1)C(=O)C(=O)NOCc1ccccc1`, 600 nM.

Compound `CCONC(=O)C(=O)[C@H](Cc1ccccc1)NC(=O)[C@H](CC(C)C)NC(=O)OCc1ccccc1` had an IC50 of 1100 nM.

Compound `CC(C)C[C@H](NC(=O)OCc1ccccc1)C(=O)N[C@@H](CC(C)C)C(=O)N[C@@H](Cc1ccccc1)C(=O)C(=O)NOCc1ccccc1` came in with an IC50 of 200 nM. For the compound `CS(=O)(=O)N[C@H](COCc1ccccc1)C(=O)N[C@@H](Cc1ccccc1)C(=O)C(=O)NOCc1ccccc1`, half-maximal inhibition (IC50) was put at 900 nM.

Compound `CC(C)C[C@H](NC(=O)OCc1ccccc1)C(=O)N[C@@H](Cc1ccccc1)C(=O)C(=O)NOC(C)(C)C` registered a concentration for half-maximal inhibition (IC50) of 3900 nM. This IC50 is about 4.3-fold higher than that of the compound before. On the same count and under the same terms, next, `CCCC[C@H](NC(=O)[C@@H](NC(=O)OCc1ccccc1)C(C)C)C(=O)C(=O)NOCc1ccccc1`: 500 nM; `CONC(=O)C(=O)[C@H](Cc1ccccc1)NC(=O)[C@H](CC(C)C)NC(=O)[C@H](CC(C)C)NC(=O)OCc1ccccc1`: 200 nM. Compound `CONC(=O)C(=O)[C@H](Cc1ccccc1)NC(=O)[C@H](CC(C)C)NC(=O)OCc1ccccc1` came in with an IC50 of 900 nM.

A further assay relates to MOLT-4. As to the kind of experiment: Compound was tested for inhibition of cell permeability by measuring the spectrin breakdown product in intact MOLT-4 cells at 1 uM. The following applies: Homo sapiens. It counts as functional. Put shortly: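 In intact MOLT-4 human leukemia T cells, calpain was activated by ionomycin. Spectrin breakdown product was measured, and inhibition is given as percent at a single 1 μM test concentration.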
In the case of `CC(C)C[C@H](NC(=O)OCc1ccccc1)C(=O)N[C@@H](Cc1ccccc1)C(=O)C(=O)NOC1CCC(C)CC1` (stereo partly specified), the inhibition at 1 µM turned out to be 26%.
